Laboratory results as given in EPA's CvTdb concentration-time database.
Blank lines part the entries; values can stand above or below the molecule they belong to.

How the values were obtained:
Rat [1] = experiment: concentration in liver after dosing; details: 24 h; dosed: Perfluorodecanoic acid; 10 mg/kg; oral; Female; Harlan Sprague Dawley
Rat [2] = experiment: concentration in plasma after dosing; details: dosed: Perfluorodecanoic acid, 2 mg/kg, oral, Male, Harlan Sprague Dawley
Rat [3] = experiment: concentration in kidney after dosing; details: 1 h; dosed: Perfluorodecanoic acid; 10 mg/kg; oral; Male; Harlan Sprague Dawley
Rat [4] = experiment: concentration in plasma after dosing; details: 1 h; dosed: Di-n-butyl phthalate; 100 mg/kg; oral; Male; Sprague-Dawley
Rat [5] = experiment: concentration in plasma after dosing; details: 4 h; dosed: Di-n-butyl phthalate; 100 mg/kg; oral; Male; Sprague-Dawley
Rat [6] = experiment: concentration in plasma after dosing; details: 6 h; dosed: Di-n-butyl phthalate; 100 mg/kg; oral; Male; Sprague-Dawley
Rat [7] = experiment: concentration in plasma after dosing; details: 20 min; dosed: Di-n-butyl phthalate; 50 mg/kg; oral; Male; Sprague-Dawley
Rat [8] = experiment: concentration in plasma after dosing; details: 10 h; dosed: Di-n-butyl phthalate; 50 mg/kg; oral; Male; Sprague-Dawley
Rat [9] = experiment: concentration in plasma after dosing; details: 0.5 h; dosed: Di-n-butyl phthalate; 50 mg/kg; oral; Male; Sprague-Dawley
Rat [10] = experiment: concentration in plasma after dosing; details: 20 min; dosed: Di-n-butyl phthalate; 20 mg/kg; iv; Male; Sprague-Dawley
human [11] = experiment: concentration in plasma after dosing; negative times count back from the end of exposure; details: dosed: trichloroethylene, 100 ppm, inhalation, duration: 4 hr, person
How it was run: (§1)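 Sampling and analytical methods are those of each source and frequently went unreported. The concentration-versus-time and amount-versus-time points were compiled from published in vivo toxicokinetic studies and two structured collections. Most were digitised from plot screenshots with WebPlotDigitizer, with others copied from tables, in the reported units.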

Rat [12] = experiment: concentration in plasma after dosing; details: 3 h; dosed: Wyeth-14643; 2.0 mg/kg; oral; Male; Sprague-Dawley
human [13] = experiment: concentration in urine after dosing; details: dosed: trichloroethylene, inhalation, duration: 2 hr - 20 min
How it was run: as §1

Rat [14] = experiment: concentration in plasma after dosing; details: dosed: Bis 2-Chloroethoxy Methane, 40 mg/kg, iv, Male, Harlan Sprague Dawley
Rat [15] = experiment: concentration in heart after dosing; details: 3 h; dosed: Bis 2-Chloroethoxy Methane; 20 mg/kg; iv; Female; F344
Rat [16] = experiment: concentration in thymus after dosing; details: 10 min; dosed: Bis 2-Chloroethoxy Methane; 20 mg/kg; iv; Male; F344
Rat [17] = experiment: concentration in plasma after dosing; details: dosed: Fluorotelomer alcohol 8+2, 12 mg/kg, oral, Male, Harlan Sprague Dawley
Rat [18] = experiment: concentration in brain after dosing; details: 6 h; dosed: Fluorotelomer alcohol 8+2; 80 mg/kg; oral; Female; Harlan Sprague Dawley
Rat [19] = experiment: concentration in plasma after dosing; details: dosed: Fluorotelomer alcohol 8+2, 40 mg/kg, iv, Female, Harlan Sprague-Dawley
Rat [20] = experiment: concentration in kidney after dosing; details: 0.5 h; dosed: Fluorotelomer alcohol 8+2; 80 mg/kg; oral; Female; Harlan Sprague Dawley
Rat [21] = experiment: concentration in kidney after dosing; details: 1 h; dosed: Fluorotelomer alcohol 8+2; 24 mg/kg; oral; Male; Harlan Sprague Dawley
Rat [22] = experiment: concentration in liver after dosing; details: 6 h; dosed: Fluorotelomer alcohol 8+2; 80 mg/kg; oral; Female; Harlan Sprague Dawley
Rat [23] = experiment: concentration in plasma after dosing; details: 10 h; dosed: Thiodiglycolic Acid; 20 mg/kg; iv; Male; F344
Rat [24] = experiment: concentration in plasma after dosing; details: 2 h; dosed: Thiodiglycolic Acid; 20 mg/kg; iv; Male; Harlan Sprague Dawley
Rat [25] = experiment: concentration in plasma after dosing; details: 4 h; dosed: Thiodiglycolic Acid; 20 mg/kg; iv; Female; Harlan Sprague Dawley
Rat [26] = experiment: concentration in plasma after dosing; details: 1 h; dosed: Thiodiglycolic Acid; 20 mg/kg; iv; Male; Harlan Sprague Dawley
Rat [27] = experiment: concentration in plasma after dosing; details: 10 min; dosed: Thiodiglycolic Acid; 20 mg/kg; iv; Female; Harlan Sprague Dawley
Rat [28] = experiment: concentration in thymus after dosing; details: 6.667 h; dosed: Thiodiglycolic Acid; 20 mg/kg; iv; Female; Harlan Sprague Dawley
Rat [29] = experiment: concentration in liver after dosing; details: 20 min; dosed: Thiodiglycolic Acid; 20 mg/kg; iv; Female; F344
Rat [30] = experiment: concentration in heart after dosing; details: 6.667 h; dosed: Thiodiglycolic Acid; 20 mg/kg; iv; Female; Harlan Sprague Dawley
Rat [31] = experiment: concentration in heart after dosing; details: 5.333 h; dosed: Thiodiglycolic Acid; 20 mg/kg; iv; Female; Harlan Sprague Dawley
Rat [32] = experiment: concentration in heart after dosing; details: 4 h; dosed: Thiodiglycolic Acid; 20 mg/kg; iv; Female; Harlan Sprague Dawley
Rat [33] = experiment: concentration in liver after dosing; details: 20 min; dosed: Thiodiglycolic Acid; 20 mg/kg; iv; Female; F344; remark: listed apart in the source
Rat [34] = experiment: concentration in plasma after dosing; details: 3 h; dosed: Primidone; 130 mg/kg; oral; Male; Harlan Sprague Dawley

Compound: O=C(O)C(F)(F)C(F)(F)C(F)(F)C(F)(F)C(F)(F)C(F)(F)C(F)(F)C(F)(F)C(F)(F)F [Perfluorodecanoic acid]
concentration in liver (Rat [1]): 139000 ng/g
concentration in plasma (Rat [2]; 0.5 h): 2.5 µg/mL
concentration in plasma (Rat [2]; 24 h): 7.51 µg/mL
concentration in plasma (Rat [2]; 1848 h): 1.09 µg/mL
concentration in kidney (Rat [3]): 8630 ng/g

Compound: CCCCOC(=O)c1ccccc1C(=O)O [Mono-n-butyl phthalate]
concentration in plasma (Rat [4]): 14.9 µg/mL
concentration in plasma (Rat [5]): 10.2 µg/mL
concentration in plasma (Rat [6]): 4.95 µg/mL
concentration in plasma (Rat [7]): 32.4 µg/mL
concentration in plasma (Rat [8]): 0.797 µg/mL
concentration in plasma (Rat [9]): 21.1 µg/mL
concentration in plasma (Rat [10]): 21.8 µg/mL

Compound: O=C(O)C(Cl)Cl [dichloroacetic acid]
concentration in plasma (human [11]; 0.25 h): 0.005 µg/mL
concentration in plasma (human [11]; 4 h): 0.007 µg/mL
concentration in plasma (human [11]; -1 h, during exposure): 0.004 µg/mL
concentration in plasma (human [11]; -2 h, during exposure): 0.004 µg/mL
concentration in plasma (human [11]; -3 h, during exposure): 0.004 µg/mL
concentration in plasma (human [11]; -3.948 h, during exposure): 0.004 µg/mL

concentration in plasma (Rat [12]): 0.426 µg/mL
Compound: Cc1cccc(Nc2cc(Cl)nc(SCC(=O)O)n2)c1C

Compound: O=C(O)C(Cl)(Cl)Cl [trichloroacetic acid]
concentration in urine (human [13]; 2.667 h, 1348 mg): 6.6 mg/kg
concentration in urine (human [13]; 2.667 h, 1681 mg): 4.3 mg/kg
concentration in urine (human [13]; 2.667 h, 3907 mg): 3 mg/kg
concentration in urine (human [13]; 6.667 h, 1348 mg): 14.2 mg/kg
concentration in urine (human [13]; 6.667 h, 1681 mg): 10.6 mg/kg
concentration in urine (human [13]; 6.667 h, 3907 mg): 14.2 mg/kg
concentration in urine (human [13]; 10.67 h, 1348 mg): 15.6 mg/kg
concentration in urine (human [13]; 10.67 h, 1681 mg): 22.2 mg/kg
concentration in urine (human [13]; 10.67 h, 3907 mg): 22.9 mg/kg
concentration in urine (human [13]; 19.67 h, 1348 mg): 21.1 mg/kg
concentration in urine (human [13]; 19.67 h, 1681 mg): 24.9 mg/kg
concentration in urine (human [13]; 19.67 h, 3907 mg): 26.7 mg/kg

Compound: ClCCOCOCCCl [Bis 2-Chloroethoxy Methane]
concentration in plasma (Rat [14]; 10 min): 22.6 µg/mL
concentration in plasma (Rat [14]; 5.333 h): 0.067 µg/mL
concentration in heart (Rat [15]): 124 ng/g
concentration in thymus (Rat [16]): 45200 ng/g

concentration in plasma (Rat [17]; 1 h): 0.329 µg/mL
concentration in plasma (Rat [17]; 24 h): 0.000982 µg/mL
concentration in brain (Rat [18]): 1310 ng/g
concentration in plasma (Rat [19]; 0.75 h): 4.71 µg/mL
concentration in plasma (Rat [19]; 12 h): 0.0555 µg/mL
concentration in kidney (Rat [20]): 4140 ng/g
concentration in kidney (Rat [21]): 1140 ng/g
concentration in liver (Rat [22]): 2430 ng/g
Compound: OCCC(F)(F)C(F)(F)C(F)(F)C(F)(F)C(F)(F)C(F)(F)C(F)(F)C(F)(F)F [Fluorotelomer alcohol 8+2]

Compound: O=C(O)CSCC(=O)O [Thiodiglycolic Acid]
concentration in plasma (Rat [23]): 0.304 µg/mL
concentration in plasma (Rat [24]): 0.934 µg/mL
concentration in plasma (Rat [25]): 0.36 µg/mL
concentration in plasma (Rat [26]): 1.58 µg/mL
concentration in plasma (Rat [27]): 38.1 µg/mL
concentration in thymus (Rat [28]): 335 ng/g
concentration in liver (Rat [29]): 162000 ng/g
concentration in heart (Rat [30]): 262 ng/g
concentration in heart (Rat [31]): 642 ng/g
concentration in heart (Rat [32]): 348 ng/g
concentration in liver (Rat [33]): 174000 ng/g

Compound: CCC1(c2ccccc2)C(=O)NC(=O)NC1=O [Phenobarbital]
concentration in plasma (Rat [34]): 1.21 µg/mL
